Organism: Mus musculus
Assay: Proliferation induced by the mitogen alone-PWM (control blastogenesis), in Mice cells at a dose of 10 ug/mL
Format: functional
Parameters: unit not given here
Summary of the method: (§1)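 Splenocytes from female DBA/2 mice, 6–9 weeks old; red cells lysed with cold 0.17 M NH₄Cl. Cells plated at 5 × 10⁶ cells/mL in RPMI 1640 with 5% FCS, with compound (5–80 μg/mL range) and Con A, PWM or PHA at a batch-optimized concentration. Cultured 72 h at 37 °C, 5% CO₂, with [³H]thymidine for the final 24 h, read by scintillation. Triplicate wells; mean ± SD of three cultures.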

SMILES | Proliferative response
COc1ccc(C(=O)c2cc(N)ccc2N2CCC(C)CC2)cc1 | 103.3
Nc1ccc(N2CCC(O)CC2)c(C(=O)c2ccc(Cl)cc2)c1 | 107.9
CCC1CCN(c2ccc(N)cc2C(=O)c2ccc(Cl)cc2)CC1 | 88.7
CNc1ccc(N2CCC(C)CC2)c(C(=O)c2ccc(Cl)cc2)c1 | 20.3
Cc1cccc(C(=O)c2cc(N)ccc2N2CCC(C)CC2)c1 | 98.8
Nc1ccc(N2CCCCC2)c(C(=O)c2ccc(Cl)cc2)c1 | 47.7
Nc1ccc(N2CCC(Cc3ccccc3)CC2)c(C(=O)c2ccc(Cl)cc2)c1 | 108.2
CC(C)(C)C1CCN(c2ccc(N)cc2C(=O)c2ccc(Cl)cc2)CC1 | 114.8
CC1CCN(c2ccccc2C(=O)c2ccccc2)CC1 | 15.1
CC1CCN(c2ccc(N)cc2C(=O)c2cccc(C(F)(F)F)c2)CC1 | 79
CC1CCN(c2ccc(N)cc2C(=O)c2ccc(Cl)cc2Cl)CC1 | 105.5
CC1CCN(c2ccc(N)cc2C(=O)c2cccc(Cl)c2)CC1 | 102.8
CC1CCCN(c2ccc(N(C)C)cc2C(=O)c2ccc(Cl)cc2)C1 (centres undefined) | 21.4
COc1ccc(C(=O)c2ccccc2N2CCC(C)CC2)cc1 | 20.8

Organism: Mus musculus
Assay: Proliferation induced by the mitogen alone-PHA (control blastogenesis), in Mice cells at a dose of 5 ug/mL
Format: functional
Parameters: unit not given here
Summary of the method: as §1

SMILES | Proliferative response
COc1ccc(C(=O)c2cc(N)ccc2N2CCC(C)CC2)cc1 | 36.3
Nc1ccc(N2CCC(O)CC2)c(C(=O)c2ccc(Cl)cc2)c1 | 45
CCC1CCN(c2ccc(N)cc2C(=O)c2ccc(Cl)cc2)CC1 | 30.4
Cc1cccc(C(=O)c2cc(N)ccc2N2CCC(C)CC2)c1 | 47.9
Nc1ccc(N2CCC(Cc3ccccc3)CC2)c(C(=O)c2ccc(Cl)cc2)c1 | 27.4
CC(C)(C)C1CCN(c2ccc(N)cc2C(=O)c2ccc(Cl)cc2)CC1 | 59.1
CC1CCN(c2ccc(N)cc2C(=O)c2cccc(C(F)(F)F)c2)CC1 | 34.3
CC1CCN(c2ccc(N)cc2C(=O)c2ccc(Cl)cc2Cl)CC1 | 46.7
CC1CCN(c2ccc(N)cc2C(=O)c2cccc(Cl)c2)CC1 | 40.2

Organism: Mus musculus
Assay: Maximal proliferation induced in the presence of the mitogen-PHA ( stimulated blastogenesis) in Mice cells at a dose of 5 ug/mL
Format: functional
Parameters: unit not given here
Summary of the method: as §1

SMILES | Proliferative response
COc1ccc(C(=O)c2cc(N)ccc2N2CCC(C)CC2)cc1 | 54.3
Nc1ccc(N2CCC(O)CC2)c(C(=O)c2ccc(Cl)cc2)c1 | 52.6
CCC1CCN(c2ccc(N)cc2C(=O)c2ccc(Cl)cc2)CC1 | 37.4
Cc1cccc(C(=O)c2cc(N)ccc2N2CCC(C)CC2)c1 | 62.4
Nc1ccc(N2CCC(Cc3ccccc3)CC2)c(C(=O)c2ccc(Cl)cc2)c1 | 35.1
CC(C)(C)C1CCN(c2ccc(N)cc2C(=O)c2ccc(Cl)cc2)CC1 | 55
CC1CCN(c2ccc(N)cc2C(=O)c2cccc(C(F)(F)F)c2)CC1 | 36
CC1CCN(c2ccc(N)cc2C(=O)c2ccc(Cl)cc2Cl)CC1 | 46.4
CC1CCN(c2ccc(N)cc2C(=O)c2cccc(Cl)c2)CC1 | 40.9

Each molecule was assayed on Mus musculus (assay: Proliferation induced by the mitogen alone-Concanavalin A (control blastogenesis), in mice cells dosed at 5 ug/mL).
Format: functional
Parameters: unit not given here
Summary of the method: as §1

SMILES | Proliferative response
COc1ccc(C(=O)c2cc(N)ccc2N2CCC(C)CC2)cc1 | 322.1
Nc1ccc(N2CCC(O)CC2)c(C(=O)c2ccc(Cl)cc2)c1 | 374.8
CCC1CCN(c2ccc(N)cc2C(=O)c2ccc(Cl)cc2)CC1 | 319.5
CNc1ccc(N2CCC(C)CC2)c(C(=O)c2ccc(Cl)cc2)c1 | 18.2
Cc1cccc(C(=O)c2cc(N)ccc2N2CCC(C)CC2)c1 | 389.9
Nc1ccc(N2CCCCC2)c(C(=O)c2ccc(Cl)cc2)c1 | 24.6
Nc1ccc(N2CCC(Cc3ccccc3)CC2)c(C(=O)c2ccc(Cl)cc2)c1 | 328
CC(C)(C)C1CCN(c2ccc(N)cc2C(=O)c2ccc(Cl)cc2)CC1 | 30.5
CC1CCN(c2ccccc2C(=O)c2ccccc2)CC1 | 13.6
CC1CCN(c2ccc(N)cc2C(=O)c2cccc(C(F)(F)F)c2)CC1 | 332
CC1CCN(c2ccc(N)cc2C(=O)c2ccc(Cl)cc2Cl)CC1 | 280
CC1CCN(c2ccc(N)cc2C(=O)c2cccc(Cl)c2)CC1 | 316
CC1CCCN(c2ccc(N(C)C)cc2C(=O)c2ccc(Cl)cc2)C1 (centres undefined) | 17.6
COc1ccc(C(=O)c2ccccc2N2CCC(C)CC2)cc1 | 127.5

Organism: Mus musculus
Assay: Maximal proliferation induced in the presence of the mitogen-PWM ( stimulated blastogenesis) in Mice cells at a dose of 10 ug/mL
Format: functional
Parameters: unit not given here
Summary of the method: as §1

SMILES | Proliferative response
COc1ccc(C(=O)c2cc(N)ccc2N2CCC(C)CC2)cc1 | 121.8
Nc1ccc(N2CCC(O)CC2)c(C(=O)c2ccc(Cl)cc2)c1 | 88.7
CCC1CCN(c2ccc(N)cc2C(=O)c2ccc(Cl)cc2)CC1 | 114.6
CNc1ccc(N2CCC(C)CC2)c(C(=O)c2ccc(Cl)cc2)c1 | 19.5
Cc1cccc(C(=O)c2cc(N)ccc2N2CCC(C)CC2)c1 | 135.9
Nc1ccc(N2CCCCC2)c(C(=O)c2ccc(Cl)cc2)c1 | 44.8
Nc1ccc(N2CCC(Cc3ccccc3)CC2)c(C(=O)c2ccc(Cl)cc2)c1 | 79.5
CC(C)(C)C1CCN(c2ccc(N)cc2C(=O)c2ccc(Cl)cc2)CC1 | 137.5
CC1CCN(c2ccccc2C(=O)c2ccccc2)CC1 | 24.7
CC1CCN(c2ccc(N)cc2C(=O)c2cccc(C(F)(F)F)c2)CC1 | 79.9
CC1CCN(c2ccc(N)cc2C(=O)c2ccc(Cl)cc2Cl)CC1 | 115.9
CC1CCN(c2ccc(N)cc2C(=O)c2cccc(Cl)c2)CC1 | 105
CC1CCCN(c2ccc(N(C)C)cc2C(=O)c2ccc(Cl)cc2)C1 (centres undefined) | 18.6
COc1ccc(C(=O)c2ccccc2N2CCC(C)CC2)cc1 | 15.5

What follows are molecules tested on Mus musculus (assay: Maximal proliferation induced in the presence of the mitogen-Concanavalin A (stimulated blastogenesis) in mice cells dosed at 5 ug/mL).
Format: functional
Parameters: unit not given here
Summary of the method: as §1

SMILES | Proliferative response
COc1ccc(C(=O)c2cc(N)ccc2N2CCC(C)CC2)cc1 | 363.6
Nc1ccc(N2CCC(O)CC2)c(C(=O)c2ccc(Cl)cc2)c1 | 281.1
CCC1CCN(c2ccc(N)cc2C(=O)c2ccc(Cl)cc2)CC1 | 348
CNc1ccc(N2CCC(C)CC2)c(C(=O)c2ccc(Cl)cc2)c1 | 21.3
Cc1cccc(C(=O)c2cc(N)ccc2N2CCC(C)CC2)c1 | 414.1
Nc1ccc(N2CCCCC2)c(C(=O)c2ccc(Cl)cc2)c1 | 21.3
Nc1ccc(N2CCC(Cc3ccccc3)CC2)c(C(=O)c2ccc(Cl)cc2)c1 | 308
CC(C)(C)C1CCN(c2ccc(N)cc2C(=O)c2ccc(Cl)cc2)CC1 | 31.9
CC1CCN(c2ccccc2C(=O)c2ccccc2)CC1 | 9
CC1CCN(c2ccc(N)cc2C(=O)c2cccc(C(F)(F)F)c2)CC1 | 297.7
CC1CCN(c2ccc(N)cc2C(=O)c2ccc(Cl)cc2Cl)CC1 | 246.2
CC1CCN(c2ccc(N)cc2C(=O)c2cccc(Cl)c2)CC1 | 343.8
CC1CCCN(c2ccc(N(C)C)cc2C(=O)c2ccc(Cl)cc2)C1 (centres undefined) | 14.9
COc1ccc(C(=O)c2ccccc2N2CCC(C)CC2)cc1 | 165

From ChEMBL document CHEMBL1125686, “(Benzoylphenyl)piperidines: a new class of immunomodulators” (1991)
